The subject of test [1] is Mus musculus. Put plainly: Effective dose for analgetic activity on subcutaneous administration in mice using Writhing test; Inactive. It is filed as functional, organism-based. Summed up: (§1)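 Mouse acetic acid writhing assay. Compounds were given as methanesulfonic acid salts, dissolved in deionized water and injected subcutaneously. ED50 values and 95% confidence limits were calculated by the Litchfield–Wilcoxon method.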

Test [2] has as its system Rattus norvegicus. Put plainly: Effective dose for analgetic activity on intracerebroventricular administration in rats using tail flick test; Inactive. It is filed as functional, organism-based. The method in brief: (§2)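 Rats had cannulae stereotaxically implanted in the lateral ventricle (AP 0.0, L 2.0 from bregma, 3.5 mm below dura) and recovered for 2 weeks. Methanesulfonate salts in artificial rat CSF were injected icv at 10 μL over 30 s, with doses given as total amount. CSF alone served as control. After 0.5 h of acclimation in restraint, the tail was immersed 5 cm in 55 °C water at 5, 10, 15 and 20 min. Withdrawal latency was timed with a 30 s cutoff, averaging three observations. ED50 and 95% confidence limits were derived by Litchfield–Wilcoxon.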
A general note: Thermal pain tests record how soon the animal reacts.

A further test concerns the target Opioid receptor (Rattus norvegicus, UniProt P33533+P34975+P33535). Put plainly: Concentration required to inhibit opiate receptor using radioligand [3H]- Etorphine. It is filed as protein assay.
Test [3] relates to Rattus norvegicus. Nature of the test: Effective dose for analgetic activity on intracerebroventricular administration in rats using tail flick test. It is filed as functional. Summed up:
as §2

The test system of test [4] is Mus musculus. Put plainly: Effective dose for analgetic activity on subcutaneous administration in mice using Writhing test. Type of test: functional. As to conditions: sc. The method in brief:
as §1

Test [5] concerns Mus musculus. Nature of the test: Effective dose for analgetic activity on subcutaneous administration in mice using Writhing test; Inactive at 460 uM/kg. Type of test: functional, organism-based. The method in brief: as §1
For orientation: An intraperitoneal irritant provokes the stretching counted in writhing tests.

The test system of test [6] is Rattus norvegicus. Put plainly: Effective dose for analgetic activity on intracerebroventricular administration in rats using tail flick test; Inactive at 780 nM. Type of test: functional, organism-based. Summed up:
as §2

Calls of active or inactive are those of the source.

Broadly, the IC50 is the concentration at which inhibition is half-maximal. The low end stands for greater potency in that assay, the high end for weaker potency in that assay.

For the compound `COC(c1ccccc1)C1C2CN(C)CC1CN(C)C2` (stereo not drawn), the ED50 result in the test on Mus musculus [1] and in the test with Rattus norvegicus [2] was “inactive” throughout. The compound further yielded a half-inhibitory concentration (IC50) at Opioid receptor of 7200 nM.
As to `CN1CC[C@]23c4c5ccc(O)c4O[C@H]2[C@@H](O)C=C[C@H]3[C@H]1C5` [MORPHINE], the ED50 was 23 nM with Rattus norvegicus [3] and 3 µmol/kg in the test with Mus musculus [4].
`COC(c1cccc(O)c1)C1C2CN(C)CC1CN(C)C2` (stereo not drawn) registered a half-inhibitory concentration (IC50) at Opioid receptor of 2300 nM. In addition, the ED50 in the test with Mus musculus [4] is 0.56 µmol/kg.
Compound `CCC(=O)OC(c1cccc(O)c1)C1C2CN(C)CC1CN(C)C2` (stereo not drawn) returned an IC50 on Opioid receptor of 530 nM. Besides, the values for the ED50 with Rattus norvegicus [3] and in the test on Mus musculus [4] were 25 nM and 0.85 µmol/kg, respectively.
For the compound `CCC(=O)OC(c1ccccc1)C1C2CN(C)CC1CN(C)C2` (stereo not drawn), the ED50 result in the test on Mus musculus [5] and in the test on Rattus norvegicus [6] was “inactive” throughout. The compound also displayed an IC50 on Opioid receptor of 7600 nM.

For the origin of these results see ChEMBL document CHEMBL1123543, “3,7-Diazabicyclane: a new narcotic analgesic” (J Med Chem, 1986).
